# Experimental data gathered from unrelated publications.
# Protocols differ between the studies behind these lines.
# Melanocortin receptor 3: Melanocortin receptor 3 (Mus musculus, UniProt P33033)
# ADORA2B: Adenosine receptor A2b (ADORA2B, Homo sapiens, UniProt P29275)
# PBRM1 bromodomain: Protein polybromo-1, bromodomain (PBRM1, Homo sapiens, UniProt Q86U86)
target,read-out,mode,method,notes,endpoint,result,Compound
Melanocortin receptor 3,reporter gene,agonist,,,EC50,20.4 µM,N=C(N)NCCC[C@H](NC(=O)[C@H](CC(=O)O)NC(=O)[C@H](Cc1c[nH]c2ccccc12)NC(=O)[C@H](CCCNC(=N)N)NC(=O)[C@@H](N)Cc1ccccc1)C(=O)N[C@@H](Cc1ccccc1)C(=O)O
"Tyrosine-protein kinase JAK1, JH2 (JAK1, Homo sapiens, UniProt P23458)",binding,,competition with immobilised ligand,,Kd,0.29 µM,c1cncc(-c2cccc(Nc3nccc(NC4CCCCC4)n3)c2)c1
Melanocortin receptor 3,reporter gene,agonist,,,EC50,0.76 µM,N=C(N)NCCC[C@H](NC(=O)[C@H](CC(=O)O)NC(=O)[C@H](Cc1c[nH]c2ccccc12)NC(=O)[C@H](CCCNC(=N)N)NC(=O)[C@H](Cc1ccccc1)NC(=O)[C@H](Cc1c[nH]cn1)NC(=O)CN)C(=O)N[C@@H](Cc1ccccc1)C(=O)NCC(=O)O
"Toll-like receptor 7 (TLR7, Homo sapiens, UniProt Q9NYK1)",reporter gene,agonist,,,EC50,127 µM,CCCCOc1nc(N)c2[nH]c(=O)n(CCN)c2n1
ADORA2B,ligand displacement,,radioligand,cell membranes,Ki,> 10 µM,CCC(C)N1CCCn2c1nc1c2c(=O)n(C)c(=O)n1C (stereo not shown)
"Prostaglandin E2 receptor EP2 subtype (PTGER2, Homo sapiens, UniProt P43116)",cAMP,antagonist,TR-FRET,,Kb,~0.01 µM,Cc1[nH]c2ccccc2c1CCNC(=O)c1ccc(N(C)C)cc1
"Tyrosine-protein kinase Tec (TEC, Homo sapiens, UniProt P42680)",binding,,competition with immobilised ligand,,Kd,0.004 µM,CC#CC(=O)N1CC[C@@H](n2cc(-c3ccc(Oc4c(F)cccc4F)cc3)c3c(N)n[nH]c(=O)c32)C1
Melanocortin receptor 3,reporter gene,agonist,,,EC50,0.8 µM,CSCC[C@H](NC(=O)[C@@H](NC(=O)[C@@H](N)Cc1ccc(O)cc1)C(C)C)C(=O)NCC(=O)N[C@@H](Cc1c[nH]cn1)C(=O)N[C@@H](Cc1ccccc1)C(=O)N[C@@H](CCCNC(=N)N)C(=O)N[C@@H](Cc1c[nH]c2ccccc12)C(=O)N[C@@H](CC(=O)O)C(=O)O
ADORA2B,ligand displacement,,radioligand,cell membranes,Ki,> 10 µM,CN1CCCn2c1nc1c2c(=O)n(C)c(=O)n1C
"Potassium channel subfamily K member 2 (KCNK2, Homo sapiens, UniProt O95069)",binding,,BRET,,Kd,> 500 µM,CCCCCCCCCCCCC/C=C/[C@@H](O)[C@@H](N)COP(=O)(O)O
"Muscleblind-like protein 1 (Homo sapiens, UniProt Q9NR56)",binding,,,lysate,Kd,0.023 µM,Cc1cc2nc3c(=O)[nH]c(=O)nc-3n(C[C@H](O)[C@H](O)[C@H](O)COP(=O)(O)OP(=O)(O)OC[C@H]3O[C@@H](n4cnc5c(N)ncnc54)[C@H](O)[C@@H]3O)c2cc1C
ADORA2B,ligand displacement,,radioligand,cell membranes,Ki,> 10 µM,CC(C)CC(C)N1CCCn2c1nc1c2c(=O)n(C)c(=O)n1C (stereo not shown)
"Beta-3 adrenergic receptor (ADRB3, Homo sapiens, UniProt P13945)",cell-free assay,,radioligand,,Ki,> 10 µM,CCCCN1CCC(COC(=O)c2ccc(N)c(OCF)c2)CC1
ADORA2B,GTPγS binding,agonist,,cell membranes,EC50,13.2 µM,CCNC(=O)[C@H]1O[C@@H](n2cnc3c(N)nc(NN=C[C@H]4CCC=CO4)nc32)[C@H](O)[C@@H]1O
"Bromodomain-containing protein 2, BD1 (BRD2, Homo sapiens, UniProt P25440)",binding,,ITC,,Kd,0.111 µM,CC(=O)N[C@H](C(=O)N1C[C@H](O)C[C@H]1C(=O)NCc1ccc(-c2scnc2C)cc1)C(C)(C)SCCCCCCNC(=O)C[C@@H]1N=C(c2ccc(Cl)cc2)c2c(sc(C)c2C)-n2c(C)nnc21
"Metabotropic glutamate receptor 8 (Grm8, Rattus norvegicus, UniProt P70579)",calcium signal,agonist,,,EC50,0.77 µM,N[C@@H](CCC(=O)O)C(=O)O
"5-hydroxytryptamine receptor 4 (HTR4, Homo sapiens, UniProt Q13639)",ligand displacement,,radioligand,,Ki,0.0011 µM,CCCCN1CCC(COC(=O)c2ccc(N)c(OC)c2)CC1
Melanocortin receptor 3,reporter gene,agonist,,,EC50,0.036 µM,CSCC[C@H](NC(=O)[C@@H](NC(=O)[C@@H](N)Cc1ccc(O)cc1)C(C)C)C(=O)NCC(=O)N[C@@H](Cc1c[nH]cn1)C(=O)N[C@@H](Cc1ccccc1)C(=O)N[C@@H](CCCNC(=N)N)C(=O)N[C@@H](Cc1c[nH]c2ccccc12)C(=O)N[C@@H](CC(=O)O)C(=O)N[C@@H](CCCNC(=N)N)C(=O)O
ADORA2B,ligand displacement,,radioligand,cell membranes,Ki,> 10 µM,CC(C)CCCC(C)N1CCCn2c1nc1c2c(=O)n(C)c(=O)n1C (stereo not shown)
Melanocortin receptor 3,reporter gene,agonist,,,EC50,10.4 µM,CSCC[C@H](NC(=O)[C@@H](N)Cc1ccc(O)cc1)C(=O)N[C@@H](Cc1c[nH]cn1)C(=O)N[C@@H](Cc1ccccc1)C(=O)N[C@@H](CCCNC(=N)N)C(=O)N[C@@H](Cc1c[nH]c2ccccc12)C(=O)N[C@@H](Cc1ccccc1)C(=O)O
ADORA2B,ligand displacement,,radioligand,cell membranes,Ki,> 10 µM,CCCCCCN1CCCn2c1nc1c2c(=O)n(C)c(=O)n1C
Melanocortin receptor 3,reporter gene,agonist,,,EC50,> 100 µM,N=C(N)NCCC[C@H](NC(=O)[C@@H](N)CC(=O)O)C(=O)N[C@@H](Cc1ccccc1)C(=O)NCC(=O)O
ADORA2B,ligand displacement,,radioligand,cell membranes,Ki,> 10 µM,C#CCN1CCCn2c1nc1c2c(=O)n(C)c(=O)n1C
Melanocortin receptor 3,reporter gene,agonist,,,EC50,2.67 µM,N=C(N)NCCC[C@H](NC(=O)[C@H](CC(=O)O)NC(=O)[C@H](Cc1c[nH]c2ccccc12)NC(=O)[C@H](CCCNC(=N)N)NC(=O)[C@H](Cc1ccccc1)NC(=O)[C@@H](N)Cc1c[nH]cn1)C(=O)N[C@@H](Cc1ccccc1)C(=O)NCC(=O)O
PBRM1 bromodomain,binding,,SPR,,Kd,2.7 µM,Cc1ncsc1-c1ccc(CNC(=O)[C@@H]2C[C@@H](O)CN2C(=O)[C@@H](NC(=O)C2(F)CC2)C(C)(C)C)c(OCCOCCOCCN2CCN(c3cc(-c4ccccc4O)nnc3N)CC2)c1
ADORA2B,ligand displacement,,radioligand,cell membranes,Ki,> 10 µM,C=CN1CCCn2c1nc1c2c(=O)n(C)c(=O)n1C
Melanocortin receptor 3,reporter gene,agonist,,,EC50,> 100 µM,N=C(N)NCCC[C@H](N)C(=O)N[C@@H](Cc1ccccc1)C(=O)NCC(=O)O
PBRM1 bromodomain,binding,,SPR,,Kd,0.62 µM,Cc1ncsc1-c1ccc(CNC(=O)[C@@H]2C[C@H](O)CN2C(=O)[C@@H](NC(=O)C2(F)CC2)C(C)(C)C)c(OCCOc2ccc(CN3CCN(c4cc(-c5ccccc5O)nnc4N)CC3)cc2)c1
